How the values were obtained:
Type in all cases: functional, cell-based
[1] = system: A549; assay: Cytotoxicity against human A549 cells after 48 hrs by MTT assay; conditions: A549, 48 h
Outline: (§1)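 Cells in RPMI-1640 with 10% heat-inactivated calf serum, penicillin/streptomycin, 5% CO2, 37 °C. Seeded at 5×10³ per well and exposed to six concentrations of 0.01–1000 for 48 h. Then 0.5% MTT for 4 h at 37 °C, formazan dissolved in DMSO, absorbance read at 570 nm. Inhibition calculated as (1 − treated/control absorbance)×100. IC50 is the concentration giving 50% inhibition; mean ± SD of three observations.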

[2] = system: BGC-823; assay: Cytotoxicity against human BGC823 cells after 48 hrs by MTT assay; conditions: BGC-823, 48 h; outline: as §1
[3] = system: SK-OV-3; assay: Cytotoxicity against human SKOV3 cells after 48 hrs by MTT assay; conditions: SK-OV-3, 48 h; outline: as §1
[4] = system: HT-29; assay: Cytotoxicity against human HT-29 cells after 48 hrs by MTT assay; conditions: HT-29, 48 h; outline: as §1
[5] = system: Bel-7402; assay: Cytotoxicity against human Bel7402 cells after 48 hrs by MTT assay; conditions: Bel-7402, 48 h; outline: as §1

SMILES | IC50 [1] [µM] | IC50 [2] [µM] | IC50 [3] [µM] | IC50 [4] [µM] | IC50 [5] [µM]
C/C(=C/C[C@@]12OC(C)(C)[C@@H]3C[C@@H](C=C4C(=O)c5c(O)c6c(c(CC7OC7(C)C)c5O[C@]431)O[C@](C)(CCC1OC1(C)C)C=C6)C2=O)C(=O)O (stereo not given in full) | 1.56 | 4.38 | 0.76 | 2.08 | 3.73
COC(=O)/C(C)=C\C[C@@]12OC(C)(C)[C@@H]3C[C@@H](C=C4C(=O)c5c(OC)c6c(c(CC=C(C)C)c5O[C@]431)O[C@](C)(CC/C=C(\C)COC(C)=O)C=C6)C2=O | 5.25 | 1.42 | 15.8 | 2.41 | 3.6
CC(C)=CCC[C@]1(C)C=Cc2c(O)c3c(c(CC=C(C)C)c2O1)O[C@]12[C@H]4C[C@H](C(=O)[C@]1(C/C=C(/C)C(=O)O)OC4(C)C)C(O)C2(O)C3=O (stereo not given in full) | 74.2 | 29.9 | 6 | 34.7 | 33.1
CC(C)=CCC[C@]1(C)C=Cc2c(O)c3c(c(C/C=C(\C)CO)c2O1)O[C@]12C(=C[C@@H]4C[C@H]1C(C)(C)O[C@@]2(C/C=C(/C)C(=O)O)C4=O)C3=O | 5.87 | 4.89 | 1.61 | 2.66 | 4.01
COC(=O)/C(C)=C\C[C@@]12OC(C)(C)[C@@H]3C[C@@H](C=C4C(=O)c5c(OC)c6c(c(CC=C(C)C)c5O[C@]431)O[C@](C)(CC[C@H](O)C(C)(C)O)C=C6)C2=O | 5.86 | 3.46 | 3.23 | 3.75 | 3.65

— ChEMBL document CHEMBL1158351, “Studies on chemical structure modification and biology of a natural product, gambogic acid (I): Synthesis and biological evaluation of oxidized analogues of gambogic acid” (Eur J Med Chem, 2009)
